Source: PubChem (The Scripps Research Institute Molecular Screening Center)
pPAFAH inh – inhibitors of human plasma PAF acetylhydrolase (pPAFAH). Q13093. recombinant pPAFAH, FP-rhodamine probe fluorescence polarization. inhibition, % at 3.39 µM. 1.5% of 330,000 active. AID 463082;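 active = inhibition above the mean inhibition across the screen plus 3 SD, cut at about 25% in these data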;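 note: inhibitors block binding of the rhodamine activity-based probe so polarization drops; 0% = enzyme with DMSO and 100% = wells lacking pPAFAH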
ARFGAP1 inhibitor – inhibits rat ARF GTPase activating protein 1 | AID 651572 | 0.26% of 360,000 active | Q62848 | Arfgap1-stimulated ARF1 GTP hydrolysis, GDP FP detection | inhibition, % at 16.5 µM;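 active = inhibition above a per-plate limit, mean inhibition of low control wells plus 3 SD, cut at about 25% in these data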;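 note: 0% = DMSO wells with enzyme and 100% = wells lacking Arfgap1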
Target sequence (Q62848 1-136 limits assumed): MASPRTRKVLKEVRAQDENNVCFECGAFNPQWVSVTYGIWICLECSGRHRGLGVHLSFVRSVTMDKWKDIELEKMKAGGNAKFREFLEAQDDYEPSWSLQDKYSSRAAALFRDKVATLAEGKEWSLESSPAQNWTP
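System: truncated rat Arfgap1 GAP domain / Medium: HEPES-based buffer, pH 7.5 / Also added: N-terminally truncated human ARF1-GTP substrate / Incubation: enzyme reaction 120 min at 25 °C after 20 min preincubation / Measured by: FP of antibody-bound GDP Alexa 633 tracer, ex 620/em 688 nm / Replicates: singlicate, each compound tested once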
PAFAH2 inh – PAFAH2 (human) inhibition; inhibition, % at 3.39 µM; AID 492956; recombinant PAFAH2, FP-rhodamine activity probe, fluorescence polarization; Q99487; 0.99% of 340,000 active;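 active = inhibition above the mean over all tested compounds plus 3 SD, cut at about 30% in these data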;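 note: inhibitors block probe labeling of enzyme so polarization drops; 0% = enzyme with DMSO and 100% = wells lacking PAFAH2 protein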
ASAP1 GAP inh – blocks human ASAP1-stimulated Arf1 GTP hydrolysis; AID 624377; inhibition, % at 16.5 µM; 0.19% of 360,000 active; GDP FP detection; Q9ULH1; in the data active = inhibition above about 25%;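 note: 0% = vehicle with enzyme and substrate and 100% = no enzyme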
PAFAH1B2 inh – PAFAH1B2 (human) inhibition. inhibition, % at 3.39 µM. 1.2% of 340,000 active. recombinant PAFAH1B2, FP-rhodamine activity probe, fluorescence polarization;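 active = inhibition above the mean of all tested compounds plus 3 SD, cut at about 24% in these data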;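 note: 0% = enzyme with DMSO and 100% = wells lacking PAFAH1B2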
Target sequence (P68402 whole entry, looked up): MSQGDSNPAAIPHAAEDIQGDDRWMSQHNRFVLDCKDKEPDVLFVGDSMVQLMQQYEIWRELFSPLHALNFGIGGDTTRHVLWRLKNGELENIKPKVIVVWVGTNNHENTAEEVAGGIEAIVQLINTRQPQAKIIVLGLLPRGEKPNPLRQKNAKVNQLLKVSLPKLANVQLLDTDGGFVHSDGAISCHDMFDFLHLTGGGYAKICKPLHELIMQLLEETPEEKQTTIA
PAFAH1B3 FP inh – blocks human PAF acetylhydrolase 1B catalytic subunit 3. Q15102. inhibition, % at 3.39 µM. 0.28% of 340,000 active. recombinant PAFAH1B3, FP-rhodamine probe, fluorescence polarization;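 active = inhibition above the screen-wide average of all tested compounds plus 3 SD, cut at about 25% in these data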;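 note: 0% = enzyme with DMSO only and 100% = wells lacking PAFAH1B3 protein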
The depositor's hits bear a star; nt = not tested or not shown. Sampled rows, rich in hits. Any-hit rate of the full collection: about 2.7%.

SMILES | pPAFAH inh | ARFGAP1 inhibitor | PAFAH2 inh | ASAP1 GAP inh | PAFAH1B2 inh | PAFAH1B3 FP inh
CCOc1c2ccc(C(=O)NCCc3ccc(C)cc3)cc2nn1CC | 11 | -9 | -6 | 0 | 6 | 2
O=C(O)COc1ccccc1/C=N/NC(=O)CN1CCN(Cc2ccccc2Cl)CC1 | 1 | 10 | 2 | 13 | 4 | 6
COc1cccc(-c2cccc3c4c([nH]c23)[C@@H]2C[C@H]3[C@@H](C(=O)N2CC4)[C@H](C)ON3C)c1 | nt | -2 | nt | 8 | nt | nt
COc1ccc(NS(=O)(=O)c2cccc(NC(=O)C34CCC(CC3)C4)c2)cc1 | 26* | -3 | 10 | 0 | 7 | 4
O=C(CNC1CCCCCC1)Nc1ccc(N2CCCC2)cc1 | 5 | nt | nt | nt | nt | nt
CC(=O)Nc1ccc(S(=O)(=O)NCCC(=O)Nc2ccc(C)c(Cl)c2)cc1 | 1 | 4 | -1 | 6 | 8 | 2
Cc1cc(Nc2ccccc2)nn1C(=O)c1ccc(Br)cc1 | 11 | -5 | -1 | -3 | 27* | 10
CCCCC1=CC2=CC(=O)C(C)(O)C(=O)C2=CO1 (stereo not drawn) | 41* | nt | nt | nt | nt | nt
O=C(N[C@@H](Cc1ccccc1)C(=O)OCc1ccccc1)c1nc[nH]c1C(=O)NCc1ccccc1 | 33* | 7 | 13 | -9 | 0 | -6
O=[N+]([O-])c1ccc(O)c(/C=N/NC(=S)Nc2ccc(Cl)cc2Cl)c1 | 18 | -11 | 45* | 4 | 42* | 23
O=C(N/N=C/c1cc([N+](=O)[O-])ccc1O)NC12CC3CC(CC(C3)C1)C2 | 19 | 1 | 23 | -12 | 88* | 10
C[C@@H]1COc2cc(NCCO)ccc2S(=O)(=O)N1 | nt | -8 | nt | 1 | nt | nt
Cn1cc([N+](=O)[O-])c(C(=O)Nc2ccn(C34CC5CC(CC(C5)C3)C4)n2)n1 | -1 | -6 | 1 | 1 | 25* | 2
COC(=O)[C@]12C[C@H](CC(=O)NCc3cccs3)C(=O)N(CCC3=CCCCC3)C1=C[C@H](COCc1ccccc1)O[C@@H]2C | nt | 16 | nt | 8 | nt | nt
CC(C)C(=O)Nc1csc(C(F)(F)F)c1-c1ccccc1 | 4 | -5 | 1 | 4 | 27* | 0
COc1ccc(C(=O)N/N=C/c2sc3ccccc3c2O)cc1 | 13 | nt | 21 | nt | 8 | 17
CCN(CC(=O)NCc1ccc(Cl)cc1)C(=O)/C=C/c1ccccc1 | 6 | 10 | 2 | 10 | 27* | 6
O=C(NCc1ccccn1)C(=O)Nc1cccc2ccccc12 | 0 | 12 | 1 | 8 | 7 | 1
CN(CC(=O)NCc1ccc(F)cc1)CC(=O)Nc1ccc(Cl)c(C(F)(F)F)c1 | 12 | 17 | -3 | 5 | 6 | -2
COC(=O)c1cc(S(=O)(=O)NCCc2ccc(Cl)cc2)c[nH]1 | 11 | -9 | 3 | 3 | 26* | 2
Cc1ccc(N2C(=O)CC(Sc3nc4ccccc4o3)C2=O)cc1Cl (stereo not drawn) | -3 | 9 | -3 | -1 | 30* | 3
CCCC(C)NC(=O)c1cc(S(=O)(=O)N2CCCCCC2)ccc1OC (stereo not drawn) | 3 | 2 | 6 | -3 | 7 | 3
COC(=O)[C@H](Cc1ccccc1)N1CC(N2CCCC2)CS1(=O)=O (stereo partly drawn) | nt | 1 | nt | -2 | nt | nt
O=C(O)CN1C(=O)/C(=C\c2ccccc2OCc2ccccc2)SC1=S | nt | -11 | nt | -1 | nt | nt
CCN(CC)C(=O)CSc1nc(O)cc(=O)n1C | 1 | -3 | 2 | 21 | 2 | 1
SMILES | pPAFAH inh | ARFGAP1 inhibitor | PAFAH2 inh | ASAP1 GAP inh | PAFAH1B2 inh | PAFAH1B3 FP inh
CC(C)N(C(=S)NCc1ccccc1)c1ccccc1 | -5 | 11 | 4 | -6 | 29* | 7
COc1ccc(C(=O)OCC(=O)Nc2ccc(OC(F)F)cc2)c(OC)c1 | 33* | 1 | 68* | -4 | 5 | 7
Cc1[nH]c2ccccc2c1CC(=O)Nc1ccc(Nc2cccnc2)c(-c2ccc(C(C)(C)C)cc2)c1 | nt | -6 | nt | -14 | nt | nt
Cc1ccc(/C=N/Nc2ccc(C(=O)O)cc2)s1 | 26* | -9 | 19 | -7 | 2 | -1
CN(C)c1ccc(N=Nc2ccc(S(=O)(=O)O)cc2)c2ccccc12 | 30* | -12 | 13 | -12 | 3 | 4
COC(=O)[C@H](Cc1ccccc1)NC(=O)NCc1ccccc1 | 0 | -7 | 7 | -6 | 7 | 2
COc1ccccc1C(=O)N1CCC2CCN(C(=O)OC(C)(C)C)C2C1 (stereo not drawn) | nt | 6 | nt | 5 | nt | nt
